Results reported in ChEMBL document CHEMBL1123673, “Comparison of aminoglycoside antibiotics with respect to uptake and lethal activity in Escherichia coli” (J Med Chem, 1987).

What was measured:
[1] = Percent killing of the total Escherichia coli K12 (ATCC 25868) cells at the C50 concentration was determined.; assay type: ADME
[2] = test system: Escherichia coli; experiment: Concentration required for half maximum rate of enhanced [3H]DHS (Dihydrostreptomycin) uptake in Escherichia coli K12 (ATCC 25868)was estimated from dose-response curves; assay type: functional
In short: (§1)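 Cultures in tryptone-peptone broth at 37 °C with shaking, grown from OD600 ~0.05 to 0.20, then preexposed to antibiotic for 20 min at 37 °C. Cells pelleted, resuspended in equal volume fresh broth, pulsed 5.0 min at 37 °C with [3H]DHS (1.0 µCi/mL, 3.8 Ci/mmol). Samples filtered, washed with 0.1 M LiCl, scintillation counted. C50 = half-maximal rate estimated from dose-response curves.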

[3] = test system: Escherichia coli; experiment: Estimated rate of [3H]DHS uptake in Escherichia coli K12 (ATCC 25868); assay type: functional; design: unit not given here; in short: as §1
[4] = Lethal dose required to kill 90% of the Escherichia coli K12 (ATCC 25868) cell population; assay type: ADME
In short: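 E. coli K12 in tryptone-peptone broth at 37 °C, OD600 0.20, exposed 20 min at 37 °C to antibiotic; pellets resuspended to OD600 0.10–0.15 in TPB, serially diluted, plated on tryptone-peptone agar, colonies counted after overnight at 37 °C. Value is the concentration killing 90% of the population.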

[5] = test system: Escherichia coli;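 note: escherichia coli cells, read-out is the rate of enhanced [3H]DHS uptake, C50 being the level that yields half of the maximal rate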
[6] = test system: Escherichia coli; experiment: Estimated rate of [3H]DHS (Dihydrostreptomycin) uptake in Escherichia coli K12 (ATCC 25868) [pmol/min (optical density unit)E-1] at the C50 was determined.; assay type: functional; in short: as §1

SMILES	Kill at C50 [1]	C50 [2]	Uptake at C50 [3]	LD90 [4]	C50 [5]	Uptake at C50 [6]
CNC1C(OC2OC(CO)C(N)C(O)C2O)OC2CC(NC(=O)C(O)CCN)C(OC3C(N)CC(N)C(O)C3O)OC2C1O (stereo not drawn)	93%	0.84 µM	2.6	0.72 µM	–	–
CNC1C(OC2OC(CO)C(N)C(O)C2O)OC2CC(NC(=O)CN)C(OC3C(N)CC(N)C(O)C3O)OC2C1O (stereo not drawn)	53%	–	3.3	0.83 µM	0.45 µM	–
NCC1CCC(N)C(OC2C(N)CC(N)C(OC3OC(CO)C(O)C(N)C3O)C2O)O1 (stereo not drawn)	74%	–	8.1	0.89 µM	–	–
CNC1C(OC2OC(CO)C(N)C(O)C2O)OC2CC(N)C(OC3C(N)CC(NC(=O)CN)C(O)C3O)OC2C1O (stereo not drawn)	94%	1.1 µM	2.1	0.84 µM	–	–
NCC1OC(OC2C(N)CC(NC(=O)C3(O)CNC3)C(OC3OC(CO)C(O)C(N)C3O)C2O)C(N)CC1O (stereo not drawn)	50%	–	4.4	0.63 µM	0.12 µM	–
COC1C(O)C(N)C(OC2OC([C@H](C)N)CCC2N)C(O)C1N(C)C(=O)CN (stereo partly drawn)	93%	–	5.6	0.7 µM	0.86 µM	–
CNC1C(O)C(OC2C(N)CC(N)C(OC3OC(C(C)N)CCC3N)C2O)OCC1(C)O (stereo not drawn)	98%	0.26 µM	–	0.14 µM	–	6.5
NC[C@H]1O[C@H](O[C@@H]2[C@@H](O)[C@H](O[C@@H]3[C@H](O)[C@H](N)C[C@@H](N)[C@H]3O[C@H]3O[C@@H](CO)[C@@H](O)C[C@@H]3N)O[C@@H]2CO)[C@@H](N)[C@@H](O[C@H]2O[C@H](CO)[C@@H](O)[C@H](O)[C@@H]2O)[C@@H]1O	78%	–	4.4	0.88 µM	0.57 µM	–
NCC1OC(OC2C(N)CC(NC(=O)C3(O)CCNC3)C(OC3OC(CO)C(O)C(N)C3O)C2O)C(N)CC1O (stereo not drawn)	65%	–	4.4	0.31 µM	0.12 µM	–
CNC1C(OC2OC(CO)C(N)C(O)C2O)OC2CC(N)C(OC3C(N)CC(NC(=O)C(O)CCN)C(O)C3O)OC2C1O (stereo not drawn)	53%	0.39 µM	2.4	1.2 µM	–	–
CN(C)[C@@H]1C(O)=C(C(N)=O)C(=O)[C@@]2(O)C(O)=C3C(=O)c4c(O)cccc4[C@@](C)(O)[C@H]3C[C@@H]12	–	–	–	–	> 50 µM	–
CN1C(NC2OC(CO)C(OC(N)=O)C(O)C2NC(=O)CC(N)CCCN)=N[C@@H]2[C@H](O)CNC(=O)[C@H]21 (stereo partly drawn)	–	–	4.1	–	0.1 µM	–
CN[C@@H]1[C@H](O)[C@H](NC)[C@H]2O[C@@]3(O)C(=O)C[C@@H](C)O[C@H]3O[C@@H]2[C@H]1O	–	–	–	–	> 10 µM	–
CN[C@H]1C[C@@H](N)[C@H](O)[C@@H](O[C@@H]2O[C@H](CO)[C@H](O)[C@H]3O[C@@]4(O[C@H]23)O[C@H]([C@H](N)CO)[C@H](O)[C@H](O)[C@H]4O)[C@@H]1O	–	–	–	–	> 50 µM	–
NCCCCNCCCN	–	–	–	–	> 50 µM	–
NC[C@@H]1O[C@@H](O[C@H]2[C@H](O)[C@@H](O[C@H]3O[C@H](CO)[C@@H](O)[C@H](N)[C@H]3O)[C@H](N)C[C@@H]2N)[C@@H](O)[C@H](O)[C@H]1O	–	–	3.5	–	0.95 µM	–
O=C(N[C@H](CO)[C@H](O)c1ccc([N+](=O)[O-])cc1)C(Cl)Cl	–	–	–	–	> 50 µM	–
